mABHD4 FP: ABHD4 inhibitors, primary screen, biochemical, fluorescence polarization, mouse | purified mABHD4, FP-Rh probe fluorescence polarization | inhibition, % at 8.92 µM | (Lyso)-N-acylphosphatidylethanolamine lipase (Mus musculus), Q8VD66 | 370,000 tested, 0.54% active;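 active means inhibition exceeding the mean over every tested compound plus 3 SD, cut at about 30% in these data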
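System: mouse ABHD4 enzyme, wild type / Medium: HEPES pH 7.0, NaCl, Pluronic buffer / Reagent: FP-Rh activity-based fluorescent probe / Control set: S159A mutant high control, sample median low control / Detection: fluorescence polarization with parallel and perpendicular emission, 525/598 nm / Schedule: 45 min + 60 min at 25 °C / Compound dosing: 8.92 µM, single dose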
PAD4 inh: human PAD4 inhibitors, primary screen, biochemical, fluorescence polarization, 1536-well format; recombinant PAD4, RCA probe fluorescence polarization; 330,000 tested, 0.41% active; inhibition, % at 6.36 µM;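 active means percent inhibition above a cutoff equal to the mean of all tested compounds plus 3 SD, cut at about 15% in these data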
TCR-CD3 inh: inhibitors of human TCR-CD3 interaction, primary screen, biochemical, fluorescence, TAMRA-labeled TCR probe; inhibition, % at 9.4 µM; 360,000 tested, 0.37% active;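 further: recombinant mutant TCR 2C K166C tagged with TAMRA read by polarization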
HTRA1 inhibitor: HTRA1 serine protease inhibitors, primary screen, biochemical, fluorescence polarization, HTS; AID 504803, 2011; recombinant HTRA1, FP-rhodamine activity-based probe; inhibition, % at 5.96 µM; 340,000 tested, 0.5% active; in the data active means inhibition above about 36%
TDP2 absorb: human TDP2 enzyme inhibitors, primary screen, biochemical, epi absorbance, recombinant enzyme | Tyrosyl-DNA phosphodiesterase 2 (Homo sapiens), O95551 | T5PNP hydrolysis, p-nitrophenol absorbance 415 nm | inhibition, % at 12.8 µM | 370,000 tested, 0.34% active;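 active means inhibition above the mean of all tested compounds plus 3 SD, set per campaign, cut at about 25% in these data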
Target sequence (O95551 whole entry, looked up): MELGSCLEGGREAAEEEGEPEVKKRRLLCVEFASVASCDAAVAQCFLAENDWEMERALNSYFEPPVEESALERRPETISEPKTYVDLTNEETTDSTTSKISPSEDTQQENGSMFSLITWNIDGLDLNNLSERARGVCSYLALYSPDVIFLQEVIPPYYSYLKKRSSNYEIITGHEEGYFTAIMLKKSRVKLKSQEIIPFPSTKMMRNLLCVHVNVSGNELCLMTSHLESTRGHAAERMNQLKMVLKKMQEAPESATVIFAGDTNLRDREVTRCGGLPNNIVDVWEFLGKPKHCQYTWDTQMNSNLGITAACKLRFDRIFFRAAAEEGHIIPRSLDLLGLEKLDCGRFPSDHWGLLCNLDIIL
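Material: recombinant human TDP2; quantity: TDP2 enzyme at 120 nM final; medium: Tris-HCl pH 7.5 with MgCl2; compound: single concentration, 12.8 µM nominal, with 1% DMSO; incubation: 2 h enzyme incubation at 37 °C; signal: epi absorbance; measure: percent inhibition; benchmarks: high control without enzyme, low control DMSO plus TDP2; repeats: singlicate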
SIAE primary: human SIAE inhibitors, primary screen, biochemical, fluorescence polarization, FP-Rh probe, 1536-well HTS | Sialate O-acetylesterase (Homo sapiens), Q9HAT2 | SIAE FP-Rh probe binding | inhibition, % at 9.66 µM | 370,000 tested, 0.69% active | AID 1053197, 2014;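 active means inhibition above a cutoff: mean of compounds within the control limits plus 3 SD of those, cut at about 17% in these data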
PAD4 confirm: human PAD4 inhibitors, confirmation, biochemical, fluorescence polarization. shares compounds with PAD4 inh. recombinant PAD4, RCA probe fluorescence polarization. inhibition, % at 6.36 µM. 1,200 tested, 28% active;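 active means mean inhibition across replicates above the hit cutoff set by the earlier primary screen, cut at about 15% in these data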;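 further: inhibitors block active-site labeling by the probe so polarization falls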
HTRA1 inh conf: HTRA1 protease inhibitors, retest, confirmation, biochemical, fluorescence polarization; shares compounds with HTRA1 inhibitor; recombinant HTRA1, FP-rhodamine activity-based probe; inhibition, % at 5.96 µM; 1,600 tested, 66% active; AID 540248, 2011;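 active means mean inhibition over three repeats above a set limit taken from the earlier primary screen, cut at about 37% in these data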;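 further: inhibitors block probe binding so polarization drops and inhibition rises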
BSA probe FL: compounds interfering with TAMRA-BSA probe, counter-screen for TCR-CD3 interaction inhibitor project, biochemical, fluorescence, TAMRA-labeled BSA; TAMRA-labeled BSA probe fluorescence counterscreen; inhibition, % at 9.4 µM; AID 652035, 2013; shares compounds with TCR-CD3 inh; 1,200 tested, 10% active; in the data active means inhibition above about 23%
TCR-CD3 inh conf: TCR-CD3 interaction inhibitors, retest, confirmation, biochemical, fluorescence, TAMRA-labeled TCR probe; shares compounds with TCR-CD3 inh; TAMRA-labeled TCR probe fluorescence binding assay; inhibition, % at 9.4 µM; 1,200 tested, 48% active; AID 652036, 2013
mABHD4 conf: ABHD4 inhibitors, retest, confirmation, biochemical, fluorescence polarization, mouse | 1,800 tested, 55% active | inhibition, % at 8.92 µM | shares compounds with mABHD4 FP | purified mABHD4, FP-Rh probe fluorescence polarization | AID 720658, 2013;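 active means mean inhibition across replicates above the hit cutoff set in the primary screen, cut at about 30% in these data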
TDP2 confirm: human TDP2 enzyme inhibitors, retest, confirmation, biochemical, epi absorbance, recombinant enzyme. inhibition, % at 12.8 µM. shares compounds with TDP2 absorb. 1,100 tested, 22% active. AID 743263, 2014. absorbance read-out; in the data active means inhibition above about 25%
SIAE inh conf: human SIAE inhibitors, retest, confirmation, biochemical, fluorescence polarization, FP-Rh probe, triplicate | 2,300 tested, 13% active | SIAE FP-Rh activity-based probe | shares compounds with SIAE primary | inhibition, % at 9.66 µM;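 active means mean inhibition of the replicates above the hit cutoff set in the primary screen, cut at about 17% in these data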;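 further: inhibitors lower polarization as more probe stays unbound to SIAE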
Hits are given with their value; 0 = inactive; - = no result shown. In the library only some 2% were active in any assay of this set; here they are far more common. Unless noted, no stated cut-off is given here; in the data, active means inhibition above about 19%; inactive means the rest.

SMILES	mABHD4 FP	PAD4 inh	TCR-CD3 inh	HTRA1 inhibitor	TDP2 absorb	SIAE primary	PAD4 confirm	HTRA1 inh conf	SIAE inh conf	others
C[C@@H]1[C@H](O)[C@@H](C)/C=C/C=C/C=C/C=C/C=C/C=C/C=C/[C@H](OC2O[C@H](C)[C@@H](O)[C@H](N)[C@@H]2O)C[C@@H]2O[C@](O)(C[C@@H](O)C[C@@H](O)[C@H](O)CC[C@@H](O)C[C@@H](O)CC(=O)O[C@H]1C)C[C@H](O)[C@H]2C(=O)O (some centres undefined)	0	-	-	-	0	0	-	-	-
Fc1ccc2[nH]c3c(N4CCc5ccccc5C4)ncnc3c2c1	0	0	0	-	0	0	-	-	-
COC(=O)c1c(Cl)c2n3ccccc3c(C)c(-c3ccccc3)c-2c1C(=O)OC	43.6	15.6	0	0	32.0	20.6	0	-	0	mABHD4 conf=0;TDP2 confirm=0
CCOC(=O)C(NC(C)=O)C(=O)Nc1c(C)cccc1C (centres undefined)	0	0	0	0	0	0	-	-	-
Cc1n[nH]c(=S)n(/N=C/c2cccs2)c1=O	0	18	0	0	0	19	0	-	0
O=C(c1cc(-c2ccccc2Cl)on1)N1CCN(C(=O)c2ccco2)CC1	0	0	0	0	0	0	-	-	-
O=C1C(Nc2ccccc2)=C/C(=N/S(=O)(=O)c2cccs2)c2ccccc21	-	63	-	63	-	-	58	62	-
O=C1c2cccc3c(O)ccc(c23)C(=O)N1Cc1ccccc1	75	40	59	66	0	42	50	46	49	BSA probe FL=74;TCR-CD3 inh conf=57;mABHD4 conf=80
COc1ccc(-c2cc(=O)[nH][nH]2)cc1	0	55.9	0	0	61.0	0	0	-	-	TDP2 confirm=0
O=C(COC(=O)c1cc(-c2cccc3ccccc23)nc2ccccc12)NC1CCS(=O)(=O)C1 (centres undefined)	38.5	65.4	29.8	0	0	25.3	24.2	-	0	BSA probe FL=54.4;TCR-CD3 inh conf=37.7;mABHD4 conf=0
COc1ccc2[nH]c3c(N4CCN(Cc5ccc6c(c5)OCO6)CC4)ncnc3c2c1	0	0	0	0	0	0	-	-	-
O=C(Nc1ccc(OC(F)(F)F)cc1)Nc1c(-c2ccccc2)nc2ncccn12	0	-	-	-	0	0	-	-	-
O=C1/C(=C/c2cccnc2)SC(=S)N1CC1CCCO1 (centres undefined)	0	0	0	0	0	0	-	-	-
COC(=O)CCC(=O)OC1(C)C(=O)C2=CN(Cc3ccc(OC)cc3)C(c3ccc(OC)cc3)=CC2=C(Br)C1=O (centres undefined)	0	0	0	0	0	0	-	-	-
C/C(=C\C(=O)c1cccnc1)Nc1ccc(O)cc1	72	98	89	64	27	26	0	0	0	BSA probe FL=0;TCR-CD3 inh conf=0;mABHD4 conf=0;TDP2 confirm=0
CC1CN(c2ccc(NC(=S)Nc3ccc(N4CC(C)OC(C)C4)cc3)cc2)CC(C)O1 (centres undefined)	0	20	0	0	0	20	0	-	0
O=C(NC1=C(NC2CCS(=O)(=O)C2)C(=O)c2ccccc2C1=O)c1ccccc1 (centres undefined)	0	26.3	0	0	27.9	0	22.0	-	-	TDP2 confirm=36.5
COc1ccc(C2=NN(c3ccccc3)C(=O)/C2=C\c2ccc(O)c(OC)c2)cc1	0	67	0	0	46	19	0	-	0	TDP2 confirm=0
CC(C(Sc1ccccc1N)c1ccccc1)[N+](=O)[O-] (centres undefined)	0	18	0	0	0	17	15	-	0
O=C(O)c1ccc(S(=O)(=O)c2ccc3c(c2)C(=O)N(c2ccc(O)cc2)C3=O)cc1	91.9	62.2	0	0	38.0	0	0	-	-	mABHD4 conf=0;TDP2 confirm=0
CC1(C(=O)NCC2CC2)Cc2c(-c3ccccc3)ccnc2O1 (centres undefined)	0	-	0	-	0	0	-	-	-
O=C(Nc1nnc(C(F)(F)F)s1)c1cccnc1	0	0	0	0	0	0	-	-	-
COC(=O)c1cc(-c2ccc(C(C)(C)C)cc2)c(=O)n2c1CCC2	0	-	-	-	0	0	-	-	-
O=c1cc(-c2ccc(Cl)c(Cl)c2)[nH][nH]1	0	51.2	0	0	57.0	0	0	-	-	TDP2 confirm=0
Cc1cc(=O)oc2c(CN3CCC(C)CC3)c(O)c(Cl)cc12	0	33	25	0	0	26	21	-	-	BSA probe FL=33;TCR-CD3 inh conf=35
CCCCNc1c(-c2cccc(-c3cc(C(C)=O)cs3)c2)nc2ccc(C)cn12	0	0	0	0	0	0	-	-	-
Cc1cc(=O)oc2c(CN3CCCC3)c(O)c(Cl)cc12	0	0	0	0	0	0	-	-	-
